Assay results taken from ChEMBL document CHEMBL4118253, “Expedient synthesis and biological evaluation of alkenyl acyclic nucleoside phosphonate prodrugs” (Bioorg Med Chem, 2018).

Assays:
[1] = system: Human alphaherpesvirus 3; experiment: Antiviral activity against thymidine kinase deficient Varicella-Zoster virus infected in HEL cells assessed as reduction in virus plaque formation; format: functional, organism-based; settings: Human alphaherpesvirus 3, HEL
[2] = Cytotoxicity against African green monkey Vero cells assessed as alteration of cell morphology by microscopic analysis; format: cell-based; settings: chlorocebus sabaeus
Summary of the method: (§1)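 The value is the minimal cytotoxic concentration (MCC), the lowest concentration that causes a microscopically visible change in cell morphology. It was read in the same HEL or Vero cell cultures used for the antiviral tests.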

[3] = system: Human alphaherpesvirus 1; experiment: Antiviral activity against Herpes simplex virus 1 KOS infected in HEL cells assessed as inhibition of virus-induced cytopathicity; format: functional, organism-based; settings: Human alphaherpesvirus 1, KOS
[4] = system: Influenza A virus; experiment: Antiviral activity against Influenza A virus H1N1 infected in MDCK cells assessed as inhibition of virus-induced visual cytopathicity; format: functional, organism-based
[5] = system: Vaccinia virus; experiment: Antiviral activity against Vaccinia virus infected in HEL cells assessed as inhibition of virus-induced cytopathicity; format: functional, organism-based; settings: Orthopoxvirus vaccinia
[6] = Half life in rat serum by 31P NMR analysis; format: ADME, cell-free
[7] = system: Respiratory syncytial virus; experiment: Antiviral activity against Respiratory syncytial virus infected in human HeLa cells assessed as inhibition of virus-induced cytopathicity; format: functional, organism-based
[8] = Cytotoxicity against human HeLa cells assessed as alteration of cell morphology by microscopic analysis; format: cell-based
[9] = system: Human adenovirus 2; experiment: Antiviral activity against Adenovirus 2 infected in HEL cells assessed as inhibition of virus-induced cytopathicity; format: functional, organism-based; settings: Human mastadenovirus C
[10] = system: Human alphaherpesvirus 1; experiment: Antiviral activity against acyclovir-resistant thymidine kinase deficient Herpes simplex virus 1 KOS infected in HEL cells assessed as inhibition of virus-induced cytopathicity; format: functional, organism-based; settings: Human alphaherpesvirus 1, KOS
[11] = Cytotoxicity against MDCK cells assessed as alteration of cell morphology by microscopic analysis; format: cell-based, Canis lupus familiaris; settings: dog
[12] = system: Influenza A virus H3N2; experiment: Antiviral activity against Influenza A virus H3N2 infected in MDCK cells assessed as inhibition of virus-induced cytopathicity by MTS assay; format: functional, organism-based
[13] = system: Vesicular stomatitis virus; experiment: Antiviral activity against Vesicular stomatitis virus infected in human HeLa cells assessed as inhibition of virus-induced cytopathicity; format: functional, organism-based
[14] = system: Human alphaherpesvirus 3; experiment: Antiviral activity against thymidine kinase expressing Varicella-Zoster virus infected in HEL cells assessed as reduction in virus plaque formation; format: functional, organism-based; settings: Human alphaherpesvirus 3, HEL
[15] = system: Influenza B virus; experiment: Antiviral activity against Influenza B virus infected in MDCK cells assessed as inhibition of virus-induced cytopathicity by MTS assay; format: functional, organism-based
[16] = system: Human betaherpesvirus 5; experiment: Antiviral activity against Human cytomegalovirus Davis infected in HEL cells assessed as inhibition of virus-induced cytopathicity; format: functional, organism-based; settings: Human betaherpesvirus 5, Davis
[17] = system: Sindbis virus; experiment: Antiviral activity against Sindbis Virus infected in African green monkey Vero cells assessed as inhibition of virus-induced cytopathicity; format: functional, organism-based
[18] = system: Human respirovirus 3; experiment: Antiviral activity against Parainfluenza virus 3 infected in human HeLa cells assessed as inhibition of virus-induced cytopathicity; format: functional, organism-based; settings: Human respirovirus 3, HeLa
[19] = Half life in human serum by 31P NMR analysis; format: ADME, cell-free
[20] = system: Human coronavirus 229E; experiment: Antiviral activity against Human coronavirus 229E infected in HEL cells assessed as inhibition of virus-induced cytopathicity; format: functional, organism-based
[21] = system: Human alphaherpesvirus 2; experiment: Antiviral activity against Herpes simplex virus 2 G infected in HEL cells assessed as inhibition of virus-induced cytopathicity; format: functional, organism-based; settings: Human alphaherpesvirus 2, strain G
[22] = system: Human betaherpesvirus 5; experiment: Antiviral activity against Human cytomegalovirus AD169 infected in HEL cells assessed as inhibition of virus-induced cytopathicity; format: functional, organism-based; settings: Human betaherpesvirus 5, AD169, HEL
[23] = system: Coxsackievirus B4; experiment: Antiviral activity against Coxsackie virus B4 infected in African green monkey Vero cells assessed as inhibition of virus-induced cytopathicity; format: functional, organism-based; settings: Enterovirus B
[24] = system: Influenza A virus; experiment: Antiviral activity against Influenza A virus H1N1 infected in MDCK cells assessed as inhibition of virus-induced cytopathicity by MTS assay; format: functional, organism-based
[25] = system: Influenza B virus; experiment: Antiviral activity against Influenza B virus infected in MDCK cells assessed as inhibition of virus-induced visual cytopathicity; format: functional, organism-based
[26] = system: Punta Toro virus; experiment: Antiviral activity against Punta Toro virus infected in African green monkey Vero cells assessed as inhibition of virus-induced cytopathicity; format: functional, organism-based
[27] = system: Mammalian orthoreovirus 1; experiment: Antiviral activity against Reovirus-1 infected in human HeLa cells assessed as inhibition of virus-induced cytopathicity; format: functional, organism-based; settings: Mammalian orthoreovirus 1, HeLa
[28] = system: Yellow fever virus; experiment: Antiviral activity against Yellow fever virus infected in African green monkey Vero cells assessed as inhibition of virus-induced cytopathicity; format: functional, organism-based
[29] = Cytotoxicity against HEL cells assessed as alteration of cell morphology by microscopic analysis; format: cell-based; settings: human; summary of the method: as §1
[30] = system: Influenza A virus H3N2; experiment: Antiviral activity against Influenza A virus H3N2 infected in MDCK cells assessed as inhibition of virus-induced visual cytopathicity; format: functional, organism-based

SMILES: C/C(=C\CP(=O)(N[C@@H](C)C(=O)OC(C)C)Oc1cccc2c1CCCC2)Cn1cc(C)c(=O)[nH]c1=O (stereo not given in full)
- EC50 [1]: 53.5 µM
- MCC [2]: ≥ 20 µM
- EC50 [3]: > 100 µM
- EC50 [4]: > 100 µM
- EC50 [5]: > 100 µM
- t1/2 [6]: > 12 h
- EC50 [7]: > 100 µM
- MCC [8]: ≥ 20 µM
- EC50 [9]: > 100 µM
- EC50 [10]: > 100 µM
- MCC [11]: > 100 µM
- EC50 [12]: > 100 µM
- EC50 [13]: > 100 µM
- EC50 [14]: 58.5 µM
- EC50 [15]: > 100 µM
- EC50 [16]: > 20 µM
- EC50 [17]: > 100 µM
- EC50 [18]: > 100 µM
- t1/2 [19]: > 12 h
- EC50 [20]: > 100 µM
- EC50 [21]: > 100 µM
- EC50 [22]: > 100 µM
- EC50 [23]: > 100 µM
- EC50 [24]: > 100 µM
- EC50 [25]: > 100 µM
- EC50 [26]: > 100 µM
- EC50 [27]: > 100 µM
- EC50 [28]: > 100 µM
- MCC [29]: > 100 µM
- EC50 [30]: > 100 µM
